Columns and labels:
Type in all cases: functional
[1] = test system: Brontispa longissima; assay: Antifeedant activity against third-instar larvae of Brontispa longissima at 1 mg/mL after 24 hr by conventional leaf disk method
How it was run: (§1)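 Third-instar larvae exposed to test material at 1 mg/mL. Antifeedant rate is given as percent, mean ± SD, and is read after 24 h […] and 48 h […].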

[2] = test system: Brontispa longissima; assay: Insecticidal activity against third-instar larvae of Brontispa longissima assessed as mortality at 1 mg/mL after 9 days
[3] = test system: Brontispa longissima; assay: Antifeedant activity against third-instar larvae of Brontispa longissima at 1 mg/mL after 48 hr by conventional leaf disk method; how it was run: as §1
[4] = test system: Brontispa longissima; assay: Antifeedant activity against third-instar larvae of Brontispa longissima after 24 hr by conventional leaf disk method
How it was run: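 Value is an AFC50: the concentration giving 50% antifeedant activity against third-instar larvae after 24 h exposure.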

## COC(=O)[C@H](O)[C@H]1C(C)(C)[C@H](OC(=O)C(C)C)[C@]2(O)CC3=C4CC(=O)O[C@@H](c5ccoc5)[C@]4(C)CC[C@@H]3[C@@]1(C)C2=O [MOLUCCENSIN R]
[1]
  Activity: 69.6%
[2]
  Activity: 17%
[3]
  Activity: 62.1%

## COC(=O)C[C@H]1C(C)(C)[C@H](OC(C)=O)[C@]2(O)CC3=C4CC(=O)O[C@@H](c5ccoc5)[C@]4(C)CC[C@@H]3[C@@]1(C)C2=O [2-HYDROXYFISSINOLIDE]
[4]
  AFC50: 94 µg/mL
[1]
  Activity: 93.7%
[2]
  Activity: 34.4%
[3]
  Activity: 91.5%

## COC(=O)[C@H](O)[C@H]1C(C)(C)C(=O)[C@@H]2CC3=C4CC(=O)O[C@@H](c5ccoc5)[C@]4(C)CC[C@@H]3[C@@]1(C)C2=O [6-HYDROXYMEXICANOLIDE]
[1]
  Activity: 76.6%
[2]
  Activity: 20.7%
[3]
  Activity: 69.3%

## CCC(C)C(=O)O[C@H]1C(C)(C)[C@H]([C@@H](O)C(=O)OC)[C@]2(C)C(=O)[C@@]1(O)CC1=C3CC(=O)O[C@@H](c4ccoc4)[C@]3(C)CC[C@@H]12 (stereo partly drawn) [MOLUCCENSIN S]
[1]
  Activity: 42.3%
[2]
  Activity: 48.2%
[3]
  Activity: 44.1%
